In ChEMBL document CHEMBL1142516, “Design, synthesis, and structure-affinity relationships of novel series of sialosides as CD22-specific inhibitors” (J Med Chem, 2008) one finds IC50 data, which are given here for seven compounds.

What is called pIC50 is the IC50 on a negative log10 scale, so that one unit is a factor of ten. Read a low pIC50 as a high IC50.

A short description of assay [1]: Binding affinity to biotinylated mouse CD22-human IgG1 chimeric protein expressed in mouse J558LST6 cells by flow cytometry. The format is cell-based. The method in brief:
(§1)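 IC50 from inhibition of CD22-Fc binding to alpha2,6-sialic acid on ST6GalI-transfected J558L mouse myeloma cells (J558LST6), incubated with CD22-Fc plus varied sialoside concentrations. Detection with Alexa Fluor 647-streptavidin, 30 min on ice, then flow cytometry. % binding = (A−B)/(C−B)×100 using MFI: A, sialoside sample; B, parent J558L; C, untreated J558LST6. IC50 taken as 50% binding inhibition; means of ≥3 independent determinations.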

The target of the next assay is T1, B-cell receptor CD22 (Homo sapiens, UniProt P20273).
T1 sequence (P20273 whole entry): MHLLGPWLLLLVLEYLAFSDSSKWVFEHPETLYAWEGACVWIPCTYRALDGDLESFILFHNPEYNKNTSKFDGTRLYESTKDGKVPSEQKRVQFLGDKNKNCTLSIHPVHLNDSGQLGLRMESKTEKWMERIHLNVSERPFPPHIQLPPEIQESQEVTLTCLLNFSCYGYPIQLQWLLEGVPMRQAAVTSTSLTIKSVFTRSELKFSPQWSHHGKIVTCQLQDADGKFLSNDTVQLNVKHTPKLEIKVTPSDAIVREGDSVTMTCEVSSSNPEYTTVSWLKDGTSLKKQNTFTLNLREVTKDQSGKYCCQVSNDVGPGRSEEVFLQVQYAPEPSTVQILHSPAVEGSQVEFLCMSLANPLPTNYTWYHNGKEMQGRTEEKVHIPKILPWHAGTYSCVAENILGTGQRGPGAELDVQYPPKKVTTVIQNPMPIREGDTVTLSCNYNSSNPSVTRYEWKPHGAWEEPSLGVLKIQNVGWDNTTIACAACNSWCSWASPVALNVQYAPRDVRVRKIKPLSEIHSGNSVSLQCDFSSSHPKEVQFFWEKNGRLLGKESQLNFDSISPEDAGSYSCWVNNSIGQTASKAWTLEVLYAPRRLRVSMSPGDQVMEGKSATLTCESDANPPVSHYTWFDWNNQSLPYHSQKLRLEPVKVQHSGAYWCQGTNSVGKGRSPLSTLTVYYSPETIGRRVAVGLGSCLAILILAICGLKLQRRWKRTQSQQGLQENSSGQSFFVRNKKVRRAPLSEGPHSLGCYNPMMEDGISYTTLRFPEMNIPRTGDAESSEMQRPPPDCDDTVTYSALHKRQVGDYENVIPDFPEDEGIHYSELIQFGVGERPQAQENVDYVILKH
Briefly: Binding affinity to biotinylated human CD22-human IgG1 chimeric protein expressed in mouse J558LST6 cells by flow cytometry. The assay is classed as cell-based. The method in brief: as §1

pIC50: −log10 of the molar value.

As for `COc1ccc(O[C@@H]2O[C@H](CO[C@]3(C(=O)O)C[C@H](O)[C@@H](NC(=O)CO)[C@H]([C@H](O)[C@H](O)CNC(=O)c4cc(Cl)ccc4O)O3)[C@H](O)[C@H](O)[C@H]2O)cc1`, the values for the pIC50 (in assay [1]; at B-cell receptor CD22) were 3.79 and 3.94, respectively.
For the compound `C[Si](C)(C)CCO[C@@H]1O[C@H](CO[C@]2(C(=O)O)C[C@H](O)[C@@H](NC(=O)CO)[C@H]([C@H](O)[C@H](O)CO)O2)[C@H](O)[C@H](O)[C@H]1O`, the pIC50 in assay [1] was 3.08; at B-cell receptor CD22, 3.26.
For `COc1ccc(O[C@@H]2O[C@H](CO[C@]3(C(=O)O)C[C@H](O)[C@@H](NC(=O)CO)[C@H]([C@H](O)[C@H](O)CNC(=O)c4ccccc4)O3)[C@H](O)[C@H](O)[C@H]2O)cc1`, in that order: 3.94 and 3.90.
`COc1ccc(O[C@@H]2O[C@H](CO[C@]3(C(=O)O)C[C@H](O)[C@@H](NC(=O)CO)[C@H]([C@H](O)[C@H](O)CO)O3)[C@H](O)[C@H](O)[C@H]2O)cc1`: the pIC50 in assay [1] was 3.30; at B-cell receptor CD22, 3.83.
For `COc1ccc(O[C@@H]2O[C@H](CO[C@]3(C(=O)O)C[C@H](O)[C@@H](NC(=O)CO)[C@H]([C@H](O)[C@H](O)CNC(=O)c4cccnc4)O3)[C@H](O)[C@H](O)[C@H]2O)cc1`, in that order: 4.49 and 3.88.
For the compound `COc1ccc(O[C@@H]2O[C@H](CO[C@]3(C(=O)O)C[C@H](O)[C@@H](NC(=O)CO)[C@H]([C@H](O)[C@H](O)CNC(=O)c4ccccc4O)O3)[C@H](O)[C@H](O)[C@H]2O)cc1`, the negative-log IC50 (pIC50) in assay [1] was 3.86; on B-cell receptor CD22 it was 3.72.
On to `COc1ccc(O[C@@H]2O[C@H](CO[C@]3(C(=O)O)C[C@H](O)[C@@H](NC(=O)CO)[C@H]([C@H](O)[C@H](O)CN)O3)[C@H](O)[C@H](O)[C@H]2O)cc1`, for which the pIC50 was 4.03 in assay [1] and 4.07 at B-cell receptor CD22.
